Measurements taken from ChEMBL document CHEMBL1136953, “Design, synthesis, and evaluation of N-acyl modified sialic acids as inhibitors of adenoviruses causing epidemic keratoconjunctivitis” (J Med Chem, 2009).
Active and inactive are the calls of the source. No cut-off for these calls is given here.

What was measured:
Human adenovirus D37 [1] = experiment: Inhibition of [35S]labeled Human adenovirus type 37 virions binding to human corneal epithelial cells by liquid scintillation counting; type: functional, organism-based; settings: Cornea, Epithelial cell
Outline: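 ³⁵S-labeled Ad37 virions preincubated with ligand before being added to HCE cells. After incubation, unbound virions washed away and cell-associated radioactivity measured. Each run used a duplicate dilution series (2, 4, 8 and 16 mM), averaged from duplicates. Experiment repeated three times; large variation allowed only a rough activity estimate.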

Human adenovirus D37 [2] = experiment: Antiviral activity against Human adenovirus type 37 virions assessed as inhibition of viral infection in human corneal epithelial cells preincubated for 1 hr; type: functional, organism-based; settings: Cornea, Epithelial cell
Outline: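 Unlabeled Ad37 virions preincubated with a dilution series of ligand, then incubated with HCE cells. Unbound virions washed off; cell-associated virions allowed to infect. Infected cells stained with rabbit polyclonal anti-Ad37 serum and FITC-conjugated swine anti-rabbit IgG, then counted as fluorescent focus units under an immunofluorescence microscope. Duplicates within one experiment; experiment repeated twice.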

SMILES	Activity (Human adenovirus D37 [1])	Activity (Human adenovirus D37 [2])
CNC(=O)N[C@H]1[C@H]([C@H](O)[C@H](O)CO)O[C@](OC)(C(=O)O)C[C@@H]1O	inactive	–
CO[C@@]1(C(=O)O)C[C@H](O)[C@@H](NC(=O)c2ccccc2)[C@H]([C@H](O)[C@H](O)CO)O1	Active	inactive
CCCC(=O)N[C@H]1[C@H]([C@H](O)[C@H](O)CO)O[C@](OC)(C(=O)O)C[C@@H]1O	inactive	inactive
COC(=O)N[C@H]1[C@H]([C@H](O)[C@H](O)CO)O[C@](OC)(C(=O)O)C[C@@H]1O	Active	Dose-dependent effect
CC(=O)N[C@H]1[C@H]([C@@H](O)[C@@H](O)CO)O[C@@](O)(C(=O)O)C[C@@H]1O	Active	Dose-dependent effect
O=C(CO)N[C@H]1[C@H]([C@H](O)[C@H](O)CO)O[C@](O)(C(=O)O)C[C@@H]1O	inactive	–
CCC(=O)N[C@H]1[C@H]([C@H](O)[C@H](O)CO)O[C@](OC)(C(=O)O)C[C@@H]1O	Active	Dose-dependent effect
CO[C@@]1(C(=O)O)C[C@H](O)[C@@H](NC(=O)C(C)C)[C@H]([C@H](O)[C@H](O)CO)O1	inactive	inactive
CCCCC(=O)N[C@H]1[C@H]([C@H](O)[C@H](O)CO)O[C@](OC)(C(=O)O)C[C@@H]1O	inactive	–
CO[C@@]1(C(=O)O)C[C@H](O)[C@@H](NC(=O)OC(C)(C)C)[C@H]([C@H](O)[C@H](O)CO)O1	inactive	–
